Data on eight molecules can be found in ChEMBL document CHEMBL1126205, “Novel spirosuccinimides with incorporated isoindolone and benzisothiazole 1,1-dioxide moieties as aldose reductase inhibitors and antihyperglycemic agents” (1992).

The test system of assay [1] is Mus musculus. Kind of assay: Antihyperglycemic activity measured as percent decrease in mice plasma glucose at 87 mg/Kg/day. The assay is classed as functional. The method in brief: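 Male db/db (C57BL/KsJ) mice, 4–6 per group, dosed at the stated mg/kg per day. Plasma glucose is expressed as percent decrease versus the vehicle-treated group. Values are mean ± SE.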

Assay [2] deals with Rattus norvegicus. Kind of assay: In vivo galactitol inhibitory activity measured by its ability to inhibit galactitol accumulation in lens at 9 mg/Kg/day; NS=Not significant (% Inhibition). The conditions noted are these: Lens of camera-type eye. The assay is classed as functional, organism-based. The method in brief:
(§1)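 Rats (n = 6) fed 20% galactose for 4 days, with compound given in the diet at the stated daily dose. Galactitol accumulation was measured in lens, sciatic nerve and diaphragm, and % inhibition was taken versus the nontreated group. Means are from three to eight drug-treated tissue samples. Dunnett's multiple comparison test was applied, with p > 0.05 reported as not significant.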

Assay [3] has as its system Rattus norvegicus. Kind of assay: In vivo galactitol inhibitory activity measured by its ability to inhibit galactitol accumulation in lens at 3 mg/Kg/day; NS=Not significant (% Inhibition). The assay is classed as functional, organism-based. The note with it: Lens of camera-type eye. In outline: (§2)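 Rats (n = 6) fed 20% galactose for 4 days, with compound given in the diet at the stated mg/kg per day. Galactitol accumulation in lens, sciatic nerve or diaphragm is scored as percent inhibition versus the non-treated group, as means of 3–8 drug-treated tissue samples. Dunnett's multiple comparison test applies; NS means p > 0.05.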

In assay [4] the test system is Rattus norvegicus. Kind of assay: In vivo galactitol inhibitory activity measured by its ability to inhibit galactitol accumulation in sciatic nerve at 3 mg/Kg/day. The assay is classed as functional. In outline: as §1
Assay [5] concerns the target Aldo-keto reductase family 1 member B1 (Bos taurus) (UniProt P16116). Kind of assay: In vitro aldose reductase inhibitory activity measured by NADPH-dependent inhibition of glyceraldehyde reduction in a partially purified bovine lens preparation at 10E-6 M. In outline: (§3)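 Aldose reductase partially purified from bovine lens. Inhibition of NADPH-dependent glyceraldehyde reduction is measured at the single stated concentration and reported as percent inhibition, the mean of two determinations.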

For assay [6] the target is unchanged. Kind of assay: In vitro aldose reductase inhibitory activity measured by NADPH-dependent inhibition of glyceraldehyde reduction in a partially purified bovine lens preparation at 10E-7 M. The method in brief:
as §3

Assay [7] relates to Rattus norvegicus. Kind of assay: In vivo galactitol inhibitory activity measured by its ability to inhibit galactitol accumulation in sciatic nerve at 9 mg/Kg/day; NS=Not significant (% Inhibition). The assay is classed as functional, organism-based. In outline: as §1
In assay [8] the test system is Rattus norvegicus. Kind of assay: In vivo galactitol inhibitory activity measured by its ability to inhibit galactitol accumulation in sciatic nerve at 6 mg/Kg/day; NS=Not significant (% Inhibition). The assay is classed as functional, organism-based. The method in brief: as §1
For assay [9], the system named is Rattus norvegicus. Kind of assay: In vivo galactitol inhibitory activity measured by its ability to inhibit galactitol accumulation in diaphragm at 3 mg/Kg/day; NS=Not significant (% Inhibition). In kind it is functional, organism-based. The method in brief: as §2
Assay [10] relates to Rattus norvegicus. Kind of assay: In vivo galactitol inhibitory activity measured by its ability to inhibit galactitol accumulation in diaphragm at 9 mg/Kg/day; NS=Not significant (% Inhibition). The assay is classed as functional, organism-based. In outline: as §2
The subject of assay [11] is Mus musculus. Kind of assay: Antihyperglycemic activity measured as percent decrease in mice plasma glucose at 100 mg/Kg/day. The assay is classed as functional. The method in brief: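 Male db/db (C57BL/KsJ) mice, 4–6 per group, dosed at 100 mg/kg per day. Plasma glucose of the drug-treated group is expressed as percent decrease relative to a vehicle-treated control group. Values are mean ± SE, with p < 0.05 marked.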

Assay [12] has as its system Rattus norvegicus. Kind of assay: In vivo galactitol inhibitory activity measured by its ability to inhibit galactitol accumulation in diaphragm at 6 mg/Kg/day; NS=Not significant (% Inhibition). The assay is classed as functional, organism-based. The method in brief:
as §2

Assay [13] deals with Rattus norvegicus. Kind of assay: In vivo galactitol inhibitory activity measured by its ability to inhibit galactitol accumulation in lens at 6 mg/Kg/day; NS=Not significant (% Inhibition). The assay is classed as functional, organism-based. The note with it: Lens of camera-type eye. In outline:
as §2

The test system of assay [14] is Rattus norvegicus. Kind of assay: In vivo galactitol inhibitory activity measured by its ability to inhibit galactitol accumulation in lens at 3 mg/Kg/day; NS=Not significant. In kind it is functional, organism-based. The note with it: Lens of camera-type eye. The method in brief: as §2
Assay [15] has as its system Rattus norvegicus. Kind of assay: In vivo galactitol inhibitory activity measured by its ability to inhibit galactitol accumulation in diaphragm at 3 mg/Kg/day; NS=Not significant. The assay is classed as functional, organism-based. The method in brief: as §2
Assay [16] relates to Rattus norvegicus. Kind of assay: In vivo galactitol inhibitory activity measured by its ability to inhibit galactitol accumulation in sciatic nerve at 3 mg/Kg/day; NS=Not significant. The assay is classed as functional, organism-based. In outline: as §1
Assay [17] relates to Rattus norvegicus. Kind of assay: In vivo galactitol inhibitory activity measured by its ability to inhibit galactitol accumulation in diaphragm at 6 mg/Kg/day. In kind it is functional. In outline: as §2
Assay [18] relates to Rattus norvegicus. Kind of assay: In vivo galactitol inhibitory activity measured by its ability to inhibit galactitol accumulation in sciatic nerve at 6 mg/Kg/day. In kind it is functional. The method in brief:
as §1

For assay [19], the system named is Rattus norvegicus. Kind of assay: In vivo galactitol inhibitory activity measured by its ability to inhibit galactitol accumulation in lens at 4 mg/Kg/day; NS=Not significant (% Inhibition). In kind it is functional, organism-based. The conditions noted are these: Lens of camera-type eye. In outline:
as §2

Assay [20] concerns Rattus norvegicus. Kind of assay: In vivo galactitol inhibitory activity measured by its ability to inhibit galactitol accumulation in diaphragm at 4 mg/Kg/day; NS=Not significant (% Inhibition). The assay is classed as functional, organism-based. In outline: as §2
In assay [21] the test system is Rattus norvegicus. Kind of assay: In vivo galactitol inhibitory activity measured by its ability to inhibit galactitol accumulation in sciatic nerve at 4 mg/Kg/day; NS=Not significant (% Inhibition). The assay is classed as functional, organism-based. In outline:
as §1

Assay [22] relates to Rattus norvegicus. Kind of assay: In vivo galactitol inhibitory activity measured by its ability to inhibit galactitol accumulation in lens at 6 mg/Kg/day. In kind it is functional, Lens of camera-type eye. The method in brief:
as §2

Assay [23] concerns Rattus norvegicus. Kind of assay: In vivo galactitol inhibitory activity measured by its ability to inhibit galactitol accumulation in lens at 32 mg/Kg/day. The assay is classed as functional. The note with it: Lens of camera-type eye. The method in brief: as §2
The test system of assay [24] is Rattus norvegicus. Kind of assay: In vivo galactitol inhibitory activity measured by its ability to inhibit galactitol accumulation in sciatic nerve at 32 mg/Kg/day. The assay is classed as functional. In outline: as §1
Assay [25] deals with Rattus norvegicus. Kind of assay: In vivo galactitol inhibitory activity measured by its ability to inhibit galactitol accumulation in diaphragm at 109 mg/Kg/day. In kind it is functional. The method in brief:
as §2

Assay [26] concerns Rattus norvegicus. Kind of assay: In vivo galactitol inhibitory activity measured by its ability to inhibit galactitol accumulation in sciatic nerve at 109 mg/Kg/day; NS=Not significant (% Inhibition). In kind it is functional, organism-based. In outline:
as §1

Assay [27] concerns Rattus norvegicus. Kind of assay: In vivo galactitol inhibitory activity measured by its ability to inhibit galactitol accumulation in lens at 109 mg/Kg/day; NS=Not significant (% Inhibition). The note with it: Lens of camera-type eye. In kind it is functional, organism-based. The method in brief:
as §2

Active and inactive are the calls of the source. The calls are words filed in the database; no cut-off is given here. Bounds are passed on as bounds.

For the molecule `CC(C)N1C2(CC(=O)NC2=O)c2ccccc2S1(=O)=O` (centres undefined), in the assay with Mus musculus [1], the Decrease is 27%.

In general, inhibition refers to the percentage by which the read-out fell short of the control. Broadly, the inhibition in vivo is the drop in the measured response relative to a control, in per cent. A lower inhibition in vivo goes with a weak effect. Take `CN1C(=O)c2c(Cl)cccc2C12CC(=O)NC2=O` (centres undefined): the inhibition result in the assay with Rattus norvegicus [2], in the assay on Rattus norvegicus [3], in the assay with Rattus norvegicus [7], in the assay on Rattus norvegicus [8], in the assay with Rattus norvegicus [9] and in the assay with Rattus norvegicus [10] was “inactive” in each case. Further, the inhibition result in the assay with Rattus norvegicus [12] and with Rattus norvegicus [13] was “inactive” in each case. Besides, the inhibition in vivo at 3 mg/kg/day in the assay with Rattus norvegicus [4] came out at 21%. Also, the results for the inhibition in [5] and in assay [6] were 65% and 29%, respectively. Besides, the Decrease in the assay on Mus musculus [11] is on record as less than 15%.

As to `CCN1C(=O)c2ccc(Cl)cc2C12CC(=O)NC2=O` (centres undefined), the inhibition result in the assay with Rattus norvegicus [14], with Rattus norvegicus [15] and in the assay with Rattus norvegicus [16] was “inactive” in each case. Further, the inhibition came to 37% in assay [5] and 14% in assay [6]. The molecule further returned a Decrease in the assay with Mus musculus [11] of less than 15%.

With `COc1ccc2c(C(=S)N(C)CC(=O)O)cccc2c1C(F)(F)F` [TOLRESTAT], the inhibition in vivo at 6 mg/kg/day in the assay with Rattus norvegicus [17] is 80%; in the assay with Rattus norvegicus [18] it was 53%. In addition, in the assay with Rattus norvegicus [13], the inhibition result is “inactive”.

Consider `CCCN1C(=O)c2cc(Cl)c(Cl)cc2C12CC(=O)NC2=O` (centres undefined), for which the inhibition result in the assay on Rattus norvegicus [19], in the assay on Rattus norvegicus [20] and with Rattus norvegicus [21] was “inactive” each time. The Decrease in the assay with Mus musculus [11] is on record as less than 15%.

For orientation: Inhibition means the share of the control response that was lost under treatment. Lower therefore signals a response near the control. Turning to `CN1C(=O)c2ccc(Cl)cc2C12CC(=O)NC2=O` (single isomer, unassigned; (+)), the inhibition in vivo at 6 mg/kg/day in the assay with Rattus norvegicus [17] turned out to be 67%; in the assay with Rattus norvegicus [18], 58%. Moreover, the Inhibition in the assay with Rattus norvegicus [22] was determined as 21%.

On to `CN1C(=O)c2cccc(Cl)c2C12CC(=O)NC2=O` (centres undefined), for which the inhibition in [5] worked out at 57%; in [6], 19%. Besides, the figures for the inhibition in vivo at 32 mg/kg/day in the assay on Rattus norvegicus [23] and in the assay on Rattus norvegicus [24] were 13% and 32%, respectively.

Molecule `O=C1CC2(C(=O)N1)c1ccccc1C(=O)N2Cc1ccc(Cl)c(Cl)c1` (centres undefined) gave an inhibition in vivo at 109 mg/kg/day in the assay on Rattus norvegicus [25] of 33%. The inhibition in assay [5] stood at 45%; in [6], 18%. For the same molecule, the inhibition entry with Rattus norvegicus [26] and in the assay on Rattus norvegicus [27] was “inactive” each time. The Decrease in the assay with Mus musculus [11] is reported as 21%.
